Reference: ChEMBL document CHEMBL1137403, “Discovery of 2-[4-{{2-(2S,5R)-2-cyano-5-ethynyl-1-pyrrolidinyl]-2-oxoethyl]amino]- 4-methyl-1-piperidinyl]-4-pyridinecarboxylic acid (ABT-279): a very potent, selective, effective, and well-tolerated inhibitor of dipeptidyl peptidase-IV, useful for the treatment of diabetes” (J Med Chem, 2006)
Activity calls are given as the source filed them. No cut-off for these calls is given here.

Key:
[1] = Tmax in Sprague-Dawley rat at 5 mg/kg, po; format: ADME, organism-based; design: dose 5 mg/kg, route oral; settings: in vivo
[2] = Volume of distribution in cynomolgus monkey at 2.5 mg/kg, iv; format: ADME, organism-based, Macaca fascicularis; design: dose 2.5 mg/kg, route intravenous; settings: in vivo, read-out: Vss
Rattus norvegicus [3] = assay: Hemodynamic activity in rat upto 28 ug/ml, iv; format: functional, organism-based
How it was run: (§1)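 Hemodynamic and electrocardiographic profile recorded in anesthetized rats or dogs given the drug intravenously, at plasma concentrations up to 28 µg/mL.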

Canis familiaris = assay: Electrocardiographic activity in dog upto 28 ug/ml, iv; format: functional, organism-based; settings: Canis lupus familiaris; how it was run: as §1
Cytochrome P450 2C9 = Cytochrome P450 2C9 (Homo sapiens, UniProt P11712); assay: Inhibition of CYP2C9; format: ADME
Chain of Cytochrome P450 2C9 (P11712 whole entry): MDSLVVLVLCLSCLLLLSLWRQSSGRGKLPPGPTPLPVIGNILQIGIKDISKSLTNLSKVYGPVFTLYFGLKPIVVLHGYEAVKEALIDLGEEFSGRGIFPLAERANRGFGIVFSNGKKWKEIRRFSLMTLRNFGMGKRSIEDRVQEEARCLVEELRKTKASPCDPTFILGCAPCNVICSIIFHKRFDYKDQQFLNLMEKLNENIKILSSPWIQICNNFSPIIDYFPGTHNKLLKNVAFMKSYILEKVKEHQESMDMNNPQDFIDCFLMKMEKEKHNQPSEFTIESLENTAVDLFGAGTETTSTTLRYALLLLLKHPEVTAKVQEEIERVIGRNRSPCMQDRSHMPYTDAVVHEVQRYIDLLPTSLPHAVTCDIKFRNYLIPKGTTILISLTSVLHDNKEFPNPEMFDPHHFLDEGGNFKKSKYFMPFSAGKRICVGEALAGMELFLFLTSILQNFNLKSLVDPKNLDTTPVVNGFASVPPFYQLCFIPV

[4] = Plasma clearance in Beagle dog at 2.5 mg/kg, iv; format: ADME, organism-based, Canis lupus familiaris; design: dose 2.5 mg/kg, route intravenous
[5] = Volume of distribution in Beagle dog at 2.5 mg/kg, iv; format: ADME, organism-based, Canis lupus familiaris; design: dose 2.5 mg/kg, route intravenous; settings: in vivo, read-out: Vss
[6] = AUC (0-24h) in dog; format: ADME, organism-based, Canis lupus familiaris; design: time < 24 hr; settings: plasma
[7] = Volume of distribution in Sprague-Dawley rat at 5 mg/kg, iv; format: ADME, organism-based; design: dose 5 mg/kg, route intravenous; settings: in vivo, read-out: Vss
Salmonella typhi = assay: Mutagenicity against Salmonella typhi by miniAmes test upto 2 mg/well; format: functional, organism-based; settings: Salmonella enterica subsp. enterica serovar Typhi
[8] = Half life in Sprague-Dawley rat at 5 mg/kg, iv; format: ADME, organism-based; design: dose 5 mg/kg, route intravenous; settings: in vivo
[9] = Tmax in Beagle dog at 2.5 mg/kg, po; format: ADME, organism-based, Canis lupus familiaris; design: dose 2.5 mg/kg, route oral; settings: in vivo
[10] = biological target: Voltage-gated inwardly rectifying potassium channel KCNH2 (Homo sapiens, UniProt Q12809); assay: Binding affinity to hERG
Chain of Voltage-gated inwardly rectifying potassium channel KCNH2 (Q12809 whole entry): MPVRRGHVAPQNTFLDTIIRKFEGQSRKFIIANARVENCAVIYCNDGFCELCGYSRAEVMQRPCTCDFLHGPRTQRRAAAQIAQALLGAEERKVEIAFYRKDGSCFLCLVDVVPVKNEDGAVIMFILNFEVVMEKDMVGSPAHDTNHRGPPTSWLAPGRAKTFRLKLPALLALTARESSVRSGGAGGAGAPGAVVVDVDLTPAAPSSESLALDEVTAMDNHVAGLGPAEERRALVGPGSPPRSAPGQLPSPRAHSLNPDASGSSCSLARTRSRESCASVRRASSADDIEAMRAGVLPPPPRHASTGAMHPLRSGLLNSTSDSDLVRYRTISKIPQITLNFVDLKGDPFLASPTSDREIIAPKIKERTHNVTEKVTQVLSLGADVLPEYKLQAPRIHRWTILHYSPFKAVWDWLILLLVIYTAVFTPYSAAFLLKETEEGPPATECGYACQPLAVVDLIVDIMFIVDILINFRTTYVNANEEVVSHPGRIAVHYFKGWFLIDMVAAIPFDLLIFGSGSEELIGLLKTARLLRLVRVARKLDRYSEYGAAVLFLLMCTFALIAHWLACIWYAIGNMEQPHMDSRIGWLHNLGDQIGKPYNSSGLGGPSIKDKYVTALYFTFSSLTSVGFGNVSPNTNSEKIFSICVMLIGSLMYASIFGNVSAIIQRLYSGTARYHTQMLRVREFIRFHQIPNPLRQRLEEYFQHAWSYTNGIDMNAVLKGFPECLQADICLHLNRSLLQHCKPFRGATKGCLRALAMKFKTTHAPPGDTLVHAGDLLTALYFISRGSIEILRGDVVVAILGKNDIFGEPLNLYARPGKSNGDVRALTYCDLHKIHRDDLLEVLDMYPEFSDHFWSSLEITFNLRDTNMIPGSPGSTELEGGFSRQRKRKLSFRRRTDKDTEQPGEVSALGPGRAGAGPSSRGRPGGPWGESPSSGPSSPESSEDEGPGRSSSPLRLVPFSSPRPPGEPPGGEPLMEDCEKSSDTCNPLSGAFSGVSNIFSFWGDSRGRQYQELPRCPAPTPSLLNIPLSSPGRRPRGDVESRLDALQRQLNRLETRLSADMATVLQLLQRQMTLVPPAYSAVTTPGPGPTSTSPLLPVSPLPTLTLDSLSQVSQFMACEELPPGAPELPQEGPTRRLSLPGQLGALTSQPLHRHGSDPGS

Dipeptidyl peptidase 9 = Dipeptidyl peptidase 9 (Homo sapiens, UniProt Q86TI2)
Chain of Dipeptidyl peptidase 9 (Q86TI2 whole entry): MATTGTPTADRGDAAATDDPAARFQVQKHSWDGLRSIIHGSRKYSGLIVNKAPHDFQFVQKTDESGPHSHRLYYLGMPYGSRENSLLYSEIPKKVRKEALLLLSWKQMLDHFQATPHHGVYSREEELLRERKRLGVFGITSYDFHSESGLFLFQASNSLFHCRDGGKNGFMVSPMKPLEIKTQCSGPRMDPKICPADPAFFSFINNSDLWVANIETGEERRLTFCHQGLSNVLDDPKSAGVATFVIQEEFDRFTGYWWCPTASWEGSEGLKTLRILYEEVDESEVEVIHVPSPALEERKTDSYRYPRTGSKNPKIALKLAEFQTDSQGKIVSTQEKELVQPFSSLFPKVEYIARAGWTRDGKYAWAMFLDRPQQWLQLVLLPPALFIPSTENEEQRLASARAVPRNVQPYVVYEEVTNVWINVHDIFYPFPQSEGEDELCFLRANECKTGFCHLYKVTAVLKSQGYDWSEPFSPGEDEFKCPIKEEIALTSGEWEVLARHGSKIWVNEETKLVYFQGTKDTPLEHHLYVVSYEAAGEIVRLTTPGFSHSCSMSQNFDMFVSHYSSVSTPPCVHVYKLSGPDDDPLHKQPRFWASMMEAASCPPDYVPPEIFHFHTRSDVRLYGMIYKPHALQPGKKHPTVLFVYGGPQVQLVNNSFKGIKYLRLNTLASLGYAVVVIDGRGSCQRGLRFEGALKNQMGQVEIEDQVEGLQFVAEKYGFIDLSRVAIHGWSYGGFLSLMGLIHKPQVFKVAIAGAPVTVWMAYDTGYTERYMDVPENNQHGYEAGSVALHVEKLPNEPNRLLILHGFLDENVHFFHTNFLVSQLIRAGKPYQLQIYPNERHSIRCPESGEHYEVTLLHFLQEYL

[11] = Half life in cynomolgus monkey at 2.5 mg/kg, iv; format: ADME, organism-based, Macaca fascicularis; design: dose 2.5 mg/kg, route intravenous; settings: in vivo
[12] = Half life in Beagle dog at 2.5 mg/kg, po; format: ADME, organism-based, Canis lupus familiaris; design: dose 2.5 mg/kg, route oral; settings: in vivo
[13] = Oral bioavailability in Sprague-Dawley rat at 5 mg/kg, po; format: ADME, organism-based; settings: in vivo
[14] = Half life in Beagle dog at 2.5 mg/kg, iv; format: ADME, organism-based, Canis lupus familiaris; design: dose 2.5 mg/kg, route intravenous; settings: in vivo
[15] = Plasma clearance in Sprague-Dawley rat at 5 mg/kg, iv; format: ADME, organism-based; design: dose 5 mg/kg, route intravenous
[16] = Tmax in cynomolgus monkey at 2.5 mg/kg, po; format: ADME, organism-based, Macaca fascicularis; design: dose 2.5 mg/kg, route oral; settings: in vivo
Rattus norvegicus [17] = organism: Rattus norvegicus; assay: Insulin level in Zucker rat after 10 mins; format: functional
How it was run: (§2)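 Female ZDF rats, 10 weeks old, fasted overnight, then dosed orally with vehicle or drug. Four hours after dosing (t = 0) they had free access for 4 h to a liquid mixed meal (Ensure). Plasma was sampled for drug level, active GLP-1, insulin, glucagon and glucose.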

[18] = Oral bioavailability in cynomolgus monkey at 2.5 mg/kg, po; format: ADME, organism-based, Macaca fascicularis; settings: in vivo
[19] = AUC in cynomolgus monkey at 2.5 mg/kg, iv; format: ADME, organism-based, Macaca fascicularis; design: dose 2.5 mg/kg, route intravenous; settings: plasma
How it was run: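 Single intravenous dose. Plasma drug exposure is reported as area under the curve in µg-hr/mL. It is listed in the same table as T1/2, Vss, Vβ and plasma clearance (CLp).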

Rattus norvegicus [20] = organism: Rattus norvegicus; assay: Reduction in postprandial glucose excursion in Zucker rat measured as AUC glucose (0-240 min); format: functional, organism-based; design: time < 4 hr; how it was run: as §2
[21] = AUC in Beagle dog at 2.5 mg/kg, po; format: ADME, organism-based, Canis lupus familiaris; design: dose 2.5 mg/kg, route oral; settings: plasma
[22] = Cmax in Beagle dog at 2.5 mg/kg, po; format: ADME, organism-based, Canis lupus familiaris; design: dose 2.5 mg/kg, route oral; settings: in vivo
[23] = Plasma clearance in cynomolgus monkey at 2.5 mg/kg, iv; format: ADME, organism-based, Macaca fascicularis; design: dose 2.5 mg/kg, route intravenous
[24] = Cmax in Sprague-Dawley rat at 5 mg/kg, po; format: ADME, organism-based; design: dose 5 mg/kg, route oral; settings: in vivo

C#C[C@H]1CC[C@@H](C#N)N1C(=O)CNC1(C)CCN(c2cc(C(=O)O)ccn2)CC1
Tmax [1]: 4.7 h
Vd [2]: 0.3 L/kg
Activity (Rattus norvegicus [3]): Active
Activity (Canis familiaris): Active
IC50 (Cytochrome P450 2C9): > 30 µM
clearance [4]: 15.2 mL/min/kg
Vd [5]: 1.5 L/kg
AUC(0-t) at 24 h [6]: 36000 ng·h/mL
Vd [7]: 2.2 L/kg
Activity (Salmonella typhi): inactive
half-life [8]: 6.8 h
Tmax [9]: 0.8 h
Ki [10]: > 45.1 µM
Ki (Dipeptidyl peptidase 9): > 30 µM
half-life [11]: 1.7 h
half-life [12]: 5.3 h
bioavailability [13]: 28%
half-life [14]: 6.4 h
clearance [15]: 11.3 mL/min/kg
Tmax [16]: 2.7 h
Activity (Rattus norvegicus [17]): 39 ng/mL
bioavailability [18]: 11.2%
AUC [19]: 5200 ng·h/mL
AUC (Rattus norvegicus [20]): 12500 mg/dL·min
AUC [21]: 970 ng·h/mL
Cmax [22]: 300 ng/mL
clearance [23]: 8.5 mL/min/kg
Cmax [24]: 370 ng/mL
